Laboratory results reported in ChEMBL document CHEMBL3994597, “Resin Glycosides from Ipomoea alba Seeds as Potential Chemosensitizers in Breast Carcinoma Cells” (J Nat Prod, 2016).

Legend:
MCF7 [1] = assay: Cytotoxicity against multidrug resistant human MCF7 cells cultured in vinblastine free medium assessed as growth inhibition after 72 hrs by SRB assay; assay type: functional, cell-based; conditions: MCF7, 72 h
How it was run: (§1)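 Cells in log phase, grown in RPMI 1640 with 10% FBS at 37 °C, 5% CO2, humidified, were exposed in triplicate to test samples at 0.2−25 μg/mL for 72 h. Growth was read by sulforhodamine B staining. IC50 is the concentration giving 50% growth inhibition relative to untreated control, taken from a semilog plot of concentration (μg/mL) against % inhibition. Vinblastine served as positive control.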

MCF7 [2] = assay: Cytotoxicity against multidrug resistant human MCF7 cells cultured in vinblastine containing medium assessed as growth inhibition after 72 hrs by SRB assay; assay type: functional, cell-based; conditions: MCF7, 72 h; how it was run: as §1
Homo sapiens [3] = organism: Homo sapiens; assay: (§2) Inhibition of multidrug resistance efflux pump in multidrug resistant human MCF7 cells cultured in vinblastine containing medium assessed as potentiation of vinblastine-induced cytotoxicity by measuring fold reduction in vinblastine IC50 at 5 ug/ml after 72 hrs by SRB assay relative to vinblastine alone
How it was run: (§3)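 MCF-7/Vin+ resistant cells were kept in medium containing 0.192 μg/mL vinblastine to hold resistance.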

Homo sapiens [4] = organism: Homo sapiens; assay: Inhibition of multidrug resistance efflux pump in multidrug resistant human MCF7 cells cultured in vinblastine free medium assessed as potentiation of vinblastine-induced cytotoxicity by measuring fold reduction in vinblastine IC50 at 5 ug/ml after 72 hrs by SRB assay relative to vinblastine alone
How it was run: (§4)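 MCF-7/Vin− cells were a stock of the resistant line maintained in vinblastine-free medium.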

MCF7 [5] = assay: Potentiation of vinblastine-induced cytotoxicity against vinblastine-sensitive human MCF7 cells assessed as fold reduction in vinblastine IC50 at 5 ug/ml after 72 hrs by SRB assay relative to vinblastine alone; assay type: functional
How it was run: (§5)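 Modulation assay in sensitive MCF-7 or resistant MCF-7/Vin cells. Cells received vinblastine at 0.00064−10 μg/mL, alone or with glycolipid at 25 or 5 μg/mL, for 72 h. Read-out was SRB, and vinblastine IC50 was derived as in the cytotoxicity assay. Reversal fold = IC50 of vinblastine alone / IC50 with glycolipid. Reserpine at 5 μg/mL served as positive control. Values are mean ± SD of three independent experiments.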

HeLa = assay: Cytotoxicity against human HeLa cells assessed as growth inhibition after 72 hrs by SRB assay; assay type: functional, cell-based; how it was run: as §1
MCF7 [6] = assay: Cytotoxicity against vinblastine-sensitive human MCF7 cells assessed as growth inhibition after 72 hrs by SRB assay; assay type: functional, cell-based; conditions: MCF7, 72 h; how it was run: as §1
Homo sapiens [7] = organism: Homo sapiens; assay: Inhibition of multidrug resistance efflux pump in multidrug resistant human MCF7 cells cultured in vinblastine free medium assessed as potentiation of vinblastine-induced cytotoxicity by measuring fold reduction in vinblastine IC50 at 25 ug/ml after 72 hrs by SRB assay relative to vinblastine alone; how it was run: as §4
MCF7 [8] = assay: Potentiation of vinblastine-induced cytotoxicity against vinblastine-sensitive human MCF7 cells assessed as fold reduction in vinblastine IC50 at 25 ug/ml after 72 hrs by SRB assay relative to vinblastine alone; assay type: functional; how it was run: as §5
HCT-15 = assay: Cytotoxicity against human HCT15 cells assessed as growth inhibition after 72 hrs by SRB assay; assay type: functional, cell-based; conditions: HCT-15, 72 h; how it was run: as §1
Homo sapiens [9] = organism: Homo sapiens; assay: as §2, with “at 25” for “at 5”; how it was run: as §3
MDA-MB-231 = assay: Cytotoxicity against human MDA-MB-231 cells assessed as growth inhibition after 72 hrs by SRB assay; assay type: functional, cell-based; conditions: MDA-MB-231, 72 h; how it was run: as §1
HCT-116 = assay: Cytotoxicity against human HCT116 cells assessed as growth inhibition after 72 hrs by SRB assay; assay type: functional, cell-based; conditions: HCT-116, 72 h; how it was run: as §1

Structure (SMILES)	IC50 (MCF7 [1]) [µM]	IC50 (MCF7 [2]) [µM]	fold change (FC) (Homo sapiens [3])	fold change (FC) (Homo sapiens [4])	fold change (FC) (MCF7 [5])	IC50 (HeLa) [µM]	IC50 (MCF7 [6]) [µM]	fold change (FC) (Homo sapiens [7])	fold change (FC) (MCF7 [8])	IC50 (HCT-15) [µM]	fold change (FC) (Homo sapiens [9])	IC50 (MDA-MB-231) [µM]	IC50 (HCT-116) [µM]
Cc1c2ccncc2c(C)c2c1[nH]c1ccccc12 [ELLIPTECINE]	1.6	2	–	–	–	–	–	–	–	–	–	–	–
COC(=O)[C@H]1[C@H]2C[C@@H]3c4[nH]c5cc(OC)ccc5c4CCN3C[C@H]2C[C@@H](OC(=O)c2cc(OC)c(OC)c(OC)c2)[C@@H]1OC [RESERPINE]	–	–	3	20	11	–	–	–	–	–	–	–	–
C/C=C(\C)C(=O)O[C@@H]1[C@H](O)[C@@H](O)[C@H](O[C@@H]2[C@@H](O)[C@@H](OC(=O)/C(C)=C/C)[C@H](O[C@H]3[C@@H]4O[C@H]5[C@H](O[C@@H](CCC)CCCCCCCCCC(=O)O[C@H]3[C@H](O)[C@@H](CO)O4)O[C@H](C)[C@@H](O)[C@@H]5O)O[C@H]2C)O[C@@H]1C	> 20	> 20	–	–	–	17.4	15.1	5	>87	14.3	> 2520	> 20	15.1
CCC[C@H]1CCCCCCCCCC(=O)O[C@H]2[C@H](O[C@H]3[C@H](O)[C@@H](C)O[C@@H](O[C@H]4[C@H](O1)O[C@H](C)[C@@H](O)[C@@H]4O)[C@@H]3O[C@@H]1O[C@@H](C)[C@H](OC(C)=O)[C@@H](O)[C@H]1O)O[C@H](C)[C@@H](O)[C@@H]2OC(=O)[C@H](C)[C@@H](C)O	> 20	> 20	–	–	–	> 20	> 20	322	34	> 20	201	> 20	> 20
COc1cc2c(c(OC)c1OC)-c1ccc(OC)c(=O)cc1[C@@H](NC(C)=O)CC2 [COLCHICINE]	2.8	2.8	–	–	–	–	0.05	–	–	–	–	–	–
C/C=C(\C)C(=O)O[C@H]1[C@H](O[C@H]2[C@@H]3O[C@H]4[C@H](O[C@@H](CCC)CCCCCCCCCC(=O)O[C@H]5[C@H](O[C@H]6[C@H](OC[C@@H](O3)[C@@H](O)[C@@H]2O)O[C@H](C)[C@@H](O)[C@@H]6O)O[C@@H](C)[C@H](O)[C@H]5O)O[C@H](C)[C@@H](O)[C@@H]4O)O[C@@H](C)[C@H](O)[C@H]1O	> 20	> 20	–	–	–	> 20	> 20	1700	4	> 20	3	> 20	> 20
CC[C@@]1(O)C(=O)OCc2c1cc1n(c2=O)Cc2cc3ccccc3nc2-1 [CAMPTOTHECIN]	< 0.0018	< 0.0018	–	–	–	–	< 0.0018	–	–	–	–	–	–
CC[C@]1(O)C[C@@H]2CN(CCc3c([nH]c4ccccc34)[C@@](C(=O)OC)(c3cc4c(cc3OC)N(C)[C@H]3[C@@](O)(C(=O)OC)[C@H](OC(C)=O)[C@]5(CC)C=CCN6CC[C@]43[C@@H]65)C2)C1 [VINBLASTINE]	1.1	1.3	–	–	–	0.002	0.06	–	–	0.06	–	0.01	0.05
C/C=C(\C)C(=O)O[C@@H]1[C@H](O)[C@@H](O)[C@H](O[C@@H]2[C@@H](O)[C@@H](OC(=O)/C(C)=C/C)[C@H](O[C@H]3[C@@H]4O[C@H]5[C@H](O[C@@H](CCCCC)CCCCCCCCCC(=O)O[C@H]3[C@H](O)[C@@H](CO)O4)O[C@H](C)[C@@H](O)[C@@H]5O)O[C@H]2C)O[C@@H]1C	16.3	17	–	–	–	9.6	8	> 1980	>87	9.8	> 2520	11.6	15.9
C/C=C(\C)C(=O)O[C@H]1[C@@H]2O[C@H]3[C@H](O[C@@H](CCC)CCCCCCCCCC(=O)O[C@@H]4[C@@H](O)[C@H](C)O[C@@H](O[C@H]5[C@H](O)[C@@H](C)O[C@@H](O[C@H]([C@H]1O)[C@H](C)O2)[C@@H]5O[C@@H]1O[C@@H](C)[C@H](O)[C@@H](O)[C@H]1OC(=O)[C@H](C)[C@@H](C)O)[C@@H]4O)O[C@H](C)[C@@H](O)[C@@H]3O	> 20	> 20	–	–	–	> 20	> 20	283	37	> 20	3	> 20	> 20
COc1cc([C@@H]2c3cc4c(cc3[C@H](O)[C@H]3COC(=O)[C@H]23)OCO4)cc(OC)c1OC [PODOFILOX]	0.2	0.3	–	–	–	–	0.02	–	–	–	–	–	–
CCC[C@H]1CCCCCCCCCC(=O)O[C@H]2[C@H](OC[C@H]3O[C@@H](O[C@H]4[C@H](O1)O[C@H](C)[C@@H](O)[C@@H]4O)[C@H](O[C@@H]1O[C@@H](C)[C@H](OC(C)=O)[C@@H](O)[C@H]1O)[C@@H](O)[C@@H]3O)O[C@H](C)[C@@H](O)[C@@H]2OC(=O)[C@H](C)[C@@H](C)O	> 20	> 20	–	–	–	> 20	> 20	1	4	> 20	2	> 20	> 20
